Assay results as given in ChEMBL document CHEMBL3232883, “Triaryl-substituted Schiff bases are high-affinity subtype-selective ligands for the estrogen receptor” (J Med Chem, 2014).
Activity calls are given as the source filed them. No cut-off for these calls is given here.

What was measured:
Estrogen receptor beta [1] = molecular target: T1, Estrogen receptor beta (Homo sapiens, UniProt Q92731); test: Displacement of [3H]-estradiol from human full-length ERbeta after 18 to 24 hrs by competitive radiometric binding assay relative to estradiol
T1 sequence (Q92731 whole entry): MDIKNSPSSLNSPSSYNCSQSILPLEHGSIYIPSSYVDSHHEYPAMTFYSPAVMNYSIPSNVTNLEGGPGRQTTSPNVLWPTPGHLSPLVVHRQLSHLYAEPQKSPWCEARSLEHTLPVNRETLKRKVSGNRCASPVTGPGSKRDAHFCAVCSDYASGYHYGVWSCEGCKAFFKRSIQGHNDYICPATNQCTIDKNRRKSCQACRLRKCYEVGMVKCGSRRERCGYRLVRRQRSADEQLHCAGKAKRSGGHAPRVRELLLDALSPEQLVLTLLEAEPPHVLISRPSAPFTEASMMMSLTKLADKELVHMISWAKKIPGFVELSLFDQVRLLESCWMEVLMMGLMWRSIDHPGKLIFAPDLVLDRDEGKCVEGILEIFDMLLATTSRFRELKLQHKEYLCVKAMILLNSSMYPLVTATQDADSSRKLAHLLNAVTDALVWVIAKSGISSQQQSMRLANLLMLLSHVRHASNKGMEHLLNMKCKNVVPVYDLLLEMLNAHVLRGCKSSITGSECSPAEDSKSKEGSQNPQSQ

Estrogen receptor beta [2] = molecular target: T1, Estrogen receptor beta; test: Agonist activity at ERbeta (unknown origin) expressed in human HepG2 cells assessed as transcriptional activation after 24 hrs by ERE-luciferase reporter gene assay; format: cell-based
Outline: (§1)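 HepG2 cells were grown in DMEM with 10% FBS and transfected with a 3×ERE-luciferase reporter plus an ERα or ERβ expression vector. The next day cells were moved to phenol red-free medium with 10% charcoal-dextran-stripped FBS, plated at 20 000 cells/well and left overnight. Ligand was then added as a 12-point dose curve from 10 μM to 100 pM. Luciferase was read after 24 h, normalized to DMSO as 0% and the top of the E2 curve as 100%.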

Estrogen receptor = molecular target: T2, Estrogen receptor (Homo sapiens, UniProt P03372); test: Agonist activity at ERalpha (unknown origin) expressed in human HepG2 cells assessed as transcriptional activation after 24 hrs by ERE-luciferase reporter gene assay; format: cell-based; outline: as §1
T2 sequence (P03372 whole entry): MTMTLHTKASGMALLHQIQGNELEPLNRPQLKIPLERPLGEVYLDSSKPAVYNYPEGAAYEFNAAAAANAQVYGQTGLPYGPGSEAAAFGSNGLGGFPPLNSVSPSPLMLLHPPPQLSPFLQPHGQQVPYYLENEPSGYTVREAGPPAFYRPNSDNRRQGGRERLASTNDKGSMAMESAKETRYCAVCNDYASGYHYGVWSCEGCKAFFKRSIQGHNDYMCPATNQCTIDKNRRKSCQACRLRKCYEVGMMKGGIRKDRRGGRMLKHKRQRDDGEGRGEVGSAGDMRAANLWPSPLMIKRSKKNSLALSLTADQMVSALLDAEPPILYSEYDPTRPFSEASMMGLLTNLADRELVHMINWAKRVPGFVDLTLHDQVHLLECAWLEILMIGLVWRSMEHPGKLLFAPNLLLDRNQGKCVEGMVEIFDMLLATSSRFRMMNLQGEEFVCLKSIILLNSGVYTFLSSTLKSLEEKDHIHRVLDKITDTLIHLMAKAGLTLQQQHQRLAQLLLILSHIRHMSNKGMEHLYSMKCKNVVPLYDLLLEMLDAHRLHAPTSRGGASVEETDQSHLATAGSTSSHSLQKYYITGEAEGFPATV

Homo sapiens = organism: Homo sapiens; test: Selectivity ratio of RBA for human full length ERbeta to RBA for human full-length ERalpha
[3] = molecular target: T3, Estrogen receptor (Homo sapiens) (UniProt P03372); test: Agonist activity at ERalpha (unknown origin) expressed in human HepG2 cells assessed as transcriptional activation after 24 hrs by ERE-luciferase reporter gene assay relative to 17beta-estradiol; format: cell-based
T3 sequence (whole entry): T2 sequence (P03372 whole entry)
Outline: (§2)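 HepG2 cells were cotransfected with a 3×ERE-luciferase reporter (10 μg) plus an ERα or ERβ expression vector (1.6 μg) per 10 cm dish. The next day they were replated at 20 000 cells/well in phenol red-free medium with 10% charcoal-dextran-stripped FBS and held overnight. Cells were then dosed over a 12-point range of 10 μM to 100 pM. Luciferase was read after 24 h, with DMSO set as 0% and the top of the E2 curve as 100%.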

Estrogen receptor beta [4] = molecular target: T1, Estrogen receptor beta; test: Agonist activity at ERbeta (unknown origin) expressed in human HepG2 cells assessed as transcriptional activation after 24 hrs by ERE-luciferase reporter gene assay relative to 17beta-estradiol; format: cell-based; outline: as §2
[5] = molecular target: T3, Estrogen receptor (Homo sapiens); test: Antagonist activity at ERalpha (unknown origin) expressed in human HepG2 cells assessed as inhibition of transcriptional activation after 24 hrs by ERE-luciferase reporter gene assay relative to 17beta-estradiol; format: cell-based
Outline: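 Antagonist mode used HepG2 cells cotransfected with a 3×ERE-luciferase reporter plus an ERα expression vector and steroid-deprived in phenol red-free medium with 10% charcoal-dextran-stripped FBS. Cells received 10 nM estradiol together with increasing compound concentrations across a 10 μM to 100 pM dose curve. Luciferase was measured after 24 h and normalized to DMSO (0%) and the top of the E2 curve (100%).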

[6] = molecular target: T3, Estrogen receptor (Homo sapiens); test: Displacement of [3H]-estradiol from human full-length ERalpha after 18 to 24 hrs by competitive radiometric binding assay relative to estradiol
Estrogen receptor beta [7] = molecular target: T1, Estrogen receptor beta; test: Antagonist activity at ERbeta (unknown origin) expressed in human HepG2 cells assessed as inhibition of 17beta-estradiol-induced transcriptional activation after 24 hrs by ERE-luciferase reporter gene assay; format: cell-based
Outline: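 ERβ-transfected, steroid-deprived HepG2 cells carrying a 3×ERE-luciferase reporter were co-treated with 10 nM estradiol and test ligand over a range of 10 μM to 100 pM. Luciferase was read after 24 h, with each plate normalized to DMSO (0%) and the maximal E2 response (100%). IC50 and % efficacy were derived from the dose curves.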

HepG2 = test: Agonist activity at ERalpha (unknown origin) harboring N-terminal AF1 domain deleted mutant expressed in human HepG2 cells assessed as transcriptional activation after 24 hrs by ERE-luciferase reporter gene assay; format: cell-based

SMILES | RBA (Estrogen receptor beta [1]) [%] | EC50 (Estrogen receptor beta [2]) [nM] | EC50 (Estrogen receptor) [nM] | Selectivity ratio (Homo sapiens) | Efficacy [3] [%] | Efficacy (Estrogen receptor beta [4]) [%] | Efficacy [5] [%] | RBA [6] [%] | IC50 (Estrogen receptor beta [7]) [nM] | Activity (HepG2)
COc1ccc(/N=C(\c2ccc(O)cc2)c2ccc(O)cc2O)cc1 | 5.33 | 276 | 17 | 0.5 | 102 | 38 | 102 | 10.5 | – | –
Oc1ccc(/N=C(\c2ccc(O)cc2)c2ccc(O)cc2O)cc1 | 1.23 | – | 7 | 0.5 | 97 | 51 | 108 | 2.25 | 417 | inactive
COc1ccc(/N=C(\c2ccccc2)c2ccc(O)cc2O)cc1 | 5.55 | – | – | 0.49 | – | – | – | 11.3 | – | –
Oc1ccc(/C(=N\c2cccc(C(F)(F)F)c2)c2ccc(O)cc2O)cc1 | 72.1 | – | 57 | 2.6 | 100 | 11 | 95 | 28.2 | 28 | inactive
Oc1ccc(/C(=N\c2cccc(Cl)c2)c2ccc(O)cc2O)cc1 | 61.6 | – | 15 | 1.6 | 117 | 15 | 118 | 37.6 | 67 | inactive
Oc1ccc(/C(=N\c2ccc(F)cc2)c2ccc(O)cc2O)cc1 | 27.7 | – | 10 | 1.3 | 108 | 23 | 124 | 21.1 | 139 | inactive
C/C(=N\c1ccc(O)cc1)c1ccc(O)cc1 | < 3 | – | – | – | – | – | – | < 3 | – | –
Cc1ccccc1/N=C(\c1ccc(O)cc1)c1ccc(O)cc1O | 45.1 | 2 | – | 0.9 | 111 | 31 | 100 | 53.3 | 16 | inactive
Oc1ccc(/C(=N\c2ccc(Br)cc2)c2ccc(O)cc2O)cc1 | 70.3 | 12500 | 9 | 1.1 | 113 | 24 | 111 | 64.6 | 100 | inactive
Oc1ccc(/C(=N\c2ccccc2)c2ccc(O)cc2O)cc1 | 18.5 | 628 | 7 | 1.3 | 102 | 25 | 134 | 14.6 | 6 | –
Oc1ccc(C(=Nc2cccc(C(F)(F)F)c2)c2ccc(O)cc2)cc1 | 139 | – | 23 | 4.2 | 89 | 3 | 104 | 33.4 | 24 | inactive
Oc1ccc(/C(=N\c2ccccc2Cl)c2ccc(O)cc2O)cc1 | 77.9 | – | 0.1 | 0.8 | 113 | 54 | 136 | 96.7 | 6 | inactive
Cc1cccc(/N=C(\c2ccc(O)cc2)c2ccc(O)cc2O)c1 | 38.1 | – | 14 | 2.5 | 95 | 9 | 101 | 15.3 | 51 | inactive
Oc1ccc(C(=Nc2ccccc2Cl)c2ccc(O)cc2)cc1 | 97 | – | 1 | 1.5 | 104 | 37 | 83 | 62.8 | 19 | inactive
COc1ccc(/C(=N\c2ccc(O)cc2)c2ccc(O)cc2O)cc1 | 39.2 | – | – | 3.2 | – | – | – | 11.9 | – | –
Oc1ccc(/N=C/c2ccccc2O)cc1 | < 3 | – | – | – | – | – | – | < 3 | – | –
Cc1cccc(C)c1N=C(c1ccc(O)cc1)c1ccc(O)cc1 | 2.91 | – | – | 1.9 | – | – | – | 1.56 | – | –

Now from value to compound, other results behind:

RBA (Estrogen receptor beta [1]) [%] | EC50 (Estrogen receptor beta [2]) [nM] | EC50 (Estrogen receptor) [nM] | Selectivity ratio (Homo sapiens) | Efficacy [3] [%] | Efficacy (Estrogen receptor beta [4]) [%] | Efficacy [5] [%] | RBA [6] [%] | IC50 (Estrogen receptor beta [7]) [nM] | SMILES | Activity (HepG2)
127 | – | 2 | 2.6 | 114 | 9 | 138 | 49.2 | 9 | Oc1ccc(C(=Nc2ccc(Cl)cc2)c2ccc(O)cc2)cc1 | inactive
20.1 | – | – | 2 | – | 7 | – | 10 | 45 | Cc1ccc(N=C(c2ccc(O)cc2)c2ccc(O)cc2)cc1 | inactive
94.1 | – | 1 | 2.3 | 105 | 11 | 128 | 41.5 | 6 | Oc1ccc(C(=Nc2ccc(Br)cc2)c2ccc(O)cc2)cc1 | inactive
114 | – | 10 | 2.5 | 102 | 10 | 109 | 41.8 | 16 | Oc1ccc(C(=Nc2cccc(Cl)c2)c2ccc(O)cc2)cc1 | inactive
0.99 | 332 | 14 | 0.5 | 95 | 16 | 111 | 1.86 | 300 | Oc1ccc(N=C(c2ccc(O)cc2)c2ccc(O)cc2)cc1 | inactive
3.98 | – | – | 0.9 | – | – | – | 4.41 | – | COc1ccc(N=C(c2ccc(O)cc2)c2ccc(O)cc2)cc1 | –
116 | – | 7 | 2.8 | 103 | 8 | 149 | 40.6 | 6 | Cc1ccccc1N=C(c1ccc(O)cc1)c1ccc(O)cc1 | inactive
45.6 | – | 2 | 2.3 | 114 | 10 | 113 | 19.7 | 7 | Oc1ccc(C(=Nc2ccc(F)cc2)c2ccc(O)cc2)cc1 | inactive
31.5 | – | 3 | 2.2 | 110 | 34 | 126 | 14.1 | 13 | Oc1ccc(C(=Nc2ccccc2)c2ccc(O)cc2)cc1 | –
69.2 | – | 5 | 5.2 | 109 | 13 | 93 | 13.2 | 41 | Cc1cccc(N=C(c2ccc(O)cc2)c2ccc(O)cc2)c1 | inactive
17.1 | 10900 | 16 | 1.9 | 103 | 20 | 122 | 9.12 | 241 | Cc1ccc(/N=C(\c2ccc(O)cc2)c2ccc(O)cc2O)cc1 | inactive
